The record followed here is ChEMBL document CHEMBL2176911 (J Med Chem, 2012).

Experiment [1] is described as follows: Inhibition of Plasmodium falciparum recombinant GSK3 expressed in Escherichia coli using YRRAAVPPSPSLSRHSSPHQ-phosphoS-EDEEE as substrate and [gamma33P]ATP after 30 mins by scintillation counting. The essentials: (§1)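 Panel of purified kinases (recombinant from several species plus native enzymes), each assayed radiometrically over a range of inhibitor concentrations; IC50 in μM calculated from the dose-response curves.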

For experiment [2], the target named is Mitogen-activated protein kinase 1 (Rattus norvegicus, UniProt P63086). Description: Inhibition of rat recombinant ERK2 using Ets1 as substrate and [gamma33P]ATP as substrate after 30 mins by scintillation counting. The essentials: as §1
Experiment [3] addresses Dual specificity protein kinase CLK3 (Homo sapiens, UniProt P49761). Description: Binding affinity to CLK3.
Experiment [4] addresses Dual specificity protein kinase CLK3 (Mus musculus, UniProt O35492). Put plainly: Inhibition of mouse recombinant GST-tagged CLK3 expressed in Escherichia coli using GRSRSRSRSRSR as substrate and [gamma33P]ATP after 30 mins by scintillation counting. The essentials: as §1
Experiment [5] is described as follows: Inhibition of pig […] isolated from brain using RRKHAAIGpSAYSITA as substrate and [gamma33P]ATP after 30 mins by scintillation couting. The arrangement: species or system Sus scrofa. The essentials:
as §1

Experiment [6] deals with Dual specificity protein kinase CLK4 (Homo sapiens, UniProt Q9HAZ1). Put plainly: Binding affinity to CLK4.
The target in experiment [7] is T1, Dual specificity tyrosine-phosphorylation-regulated kinase 4 (Homo sapiens, UniProt Q9NR20).
T1 sequence (Q9NR20 whole entry): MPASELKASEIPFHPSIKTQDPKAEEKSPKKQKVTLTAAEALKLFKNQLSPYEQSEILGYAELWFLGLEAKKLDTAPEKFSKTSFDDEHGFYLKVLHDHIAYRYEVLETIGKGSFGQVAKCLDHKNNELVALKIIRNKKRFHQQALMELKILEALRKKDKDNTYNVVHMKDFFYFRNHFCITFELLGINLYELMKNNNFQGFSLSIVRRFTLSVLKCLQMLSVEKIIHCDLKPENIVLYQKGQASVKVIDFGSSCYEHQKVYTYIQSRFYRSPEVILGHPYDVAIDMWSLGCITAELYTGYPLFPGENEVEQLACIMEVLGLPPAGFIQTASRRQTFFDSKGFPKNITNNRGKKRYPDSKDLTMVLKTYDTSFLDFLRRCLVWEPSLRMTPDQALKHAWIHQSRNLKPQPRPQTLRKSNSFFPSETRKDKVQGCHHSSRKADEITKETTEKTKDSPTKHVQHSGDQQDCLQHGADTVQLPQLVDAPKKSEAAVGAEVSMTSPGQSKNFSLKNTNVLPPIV
Description: Inhibition of human recombinant GST-tagged DYRK4 expressed in Escherichia coli using GRSRSRSRSRSR as substrate and [gamma33P]ATP after 30 mins by scintillation counting.

Experiment [8] concerns the target Serine/threonine-protein kinase pim-1 (Homo sapiens, UniProt P11309). Description: Inhibition of human recombinant PIM1 expressed in Escherichia coli using histone H1 as substrate and [gamma33P]ATP after 30 mins by scintillation counting.
In experiment [9] the target is Dual specificity tyrosine-phosphorylation-regulated kinase 3 (Homo sapiens, UniProt O43781). Put plainly: Inhibition of human recombinant GST-tagged DYRK3 expressed in Escherichia coli using GRSRSRSRSRSR as substrate and [gamma33P]ATP after 30 mins by scintillation counting.
The target in experiment [10] is T2, Dual specificity tyrosine-phosphorylation-regulated kinase 2 (Homo sapiens) (UniProt Q92630).
T2 sequence (whole entry): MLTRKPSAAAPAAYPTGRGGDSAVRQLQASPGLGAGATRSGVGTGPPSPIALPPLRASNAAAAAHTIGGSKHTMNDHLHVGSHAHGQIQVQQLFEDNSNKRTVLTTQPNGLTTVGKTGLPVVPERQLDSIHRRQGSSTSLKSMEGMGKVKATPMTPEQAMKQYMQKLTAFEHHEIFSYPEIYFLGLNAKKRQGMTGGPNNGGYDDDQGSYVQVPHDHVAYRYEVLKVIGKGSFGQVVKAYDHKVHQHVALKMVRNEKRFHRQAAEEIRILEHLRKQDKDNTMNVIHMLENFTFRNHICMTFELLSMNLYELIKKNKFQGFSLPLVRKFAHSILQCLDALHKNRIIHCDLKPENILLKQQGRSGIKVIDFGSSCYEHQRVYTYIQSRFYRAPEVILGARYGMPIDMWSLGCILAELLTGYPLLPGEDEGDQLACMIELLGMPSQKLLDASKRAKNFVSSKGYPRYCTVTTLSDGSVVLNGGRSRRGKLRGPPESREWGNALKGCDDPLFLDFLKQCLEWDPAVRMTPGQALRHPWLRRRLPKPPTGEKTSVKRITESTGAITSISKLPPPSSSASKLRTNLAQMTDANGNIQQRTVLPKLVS
Description: Binding affinity to DYRK2.

Experiment [11] concerns the target Dual specificity tyrosine-phosphorylation-regulated kinase 1A (Rattus norvegicus) (UniProt Q63470). Particulars: CD Sprague-Dawley, 4.5 to 45 uM.
Experiment [12] deals with Cyclin-dependent kinase 7/ cyclin H (Homo sapiens, UniProt P50613). Put plainly: Inhibition of human recombinant CDK7/cyclin H expressed in insect cell using YSPTSPSYSPTSPSYSPTSPSKKKK as substrate and [gamma33P]ATP after 30 mins by scintillation counting. The essentials: as §1
The target in experiment [13] is CDK9/cyclin T1 (Homo sapiens, UniProt P50750). Put plainly: Inhibition of human recombinant CDK9/cyclin T expressed in insect cell using YSPTSPSYSPTSPSYSPTSPSKKKK as substrate and [gamma33P]ATP after 30 mins by scintillation counting. The essentials:
as §1

Experiment [14] deals with Dual specificity protein kinase CLK4 (Mus musculus, UniProt O35493). Description: Inhibition of mouse recombinant GST-tagged CLK4 expressed in Escherichia coli using GRSRSRSRSRSR as substrate and [gamma33P]ATP after 30 mins by scintillation counting.
The target in experiment [15] is Dual specificity protein kinase CLK1 (Mus musculus, UniProt P22518). Description: Inhibition of mouse recombinant GST-tagged CLK1 expressed in Escherichia coli using GRSRSRSRSRSR as substrate and [gamma33P]ATP after 30 mins by scintillation counting. The essentials: as §1
The nature of experiment [16]: Inhibition of Leishmania major recombinant CK1 expressed in Escherichia coli using RRKHAAIGpSAYSITA as substrate and [gamma33P]ATP after 30 mins by scintillation counting. The essentials:
as §1

Experiment [17] has as its target Cyclin-dependent kinase 2/cyclin A (Homo sapiens, UniProt P24941). Description: Inhibition of CDK2/cyclin A using [gamma33P]ATP after 30 mins by scintillation counting. It is filed as protein-complex assay. The essentials: as §1
The target in experiment [18] is Glycogen synthase kinase-3 (Sus scrofa, UniProt B2LUN4+I6LNT8). Description: Inhibition of pig GSK3alpha/beta isolated from brain using YRRAAVPPSPSLSRHSSPHQ-phosphoS-EDEEE as substrate and [gamma33P]ATP after 30 mins by scintillation counting. The essentials:
as §1

The nature of experiment [19]: Inhibition of starfish CDK1/cyclin B using histone H1 as substrate and [gamma33P]ATP after 30 mins by scintillation counting. The arrangement: species or system Asteroidea. The essentials: as §1
The nature of experiment [20]: Binding affinity to casein kinase 1.
Experiment [21] deals with Dual specificity protein kinase CLK2 (Mus musculus, UniProt O35491). Description: Inhibition of mouse recombinant GST-tagged CLK2 expressed in Escherichia coli using GRSRSRSRSRSR as substrate and [gamma33P]ATP after 30 mins by scintillation counting. The essentials: as §1
Experiment [22] deals with Casein kinase II (Homo sapiens) (UniProt P67870+P68400+P19784). Description: Inhibition of human recombinant CK2 using RRREDEESDDEE as substrate and [gamma33P]ATP at 10 uM after 30 mins by scintillation counting. It is filed as protein-complex assay.
The target of experiment [23] is Dual specificity protein kinase CLK1 (Homo sapiens) (UniProt P49759). Description: Binding affinity to CLK1.
For experiment [24], the target named is Dual specificity tyrosine-phosphorylation-regulated kinase 2 (Homo sapiens, UniProt Q92630). Put plainly: Inhibition of human recombinant GST-tagged DYRK2 expressed in Escherichia coli using GRSRSRSRSRSR as substrate and [gamma33P]ATP after 30 mins by scintillation counting.
The subject of experiment [25] is HT-22. Put plainly: Neuroprotective activity against glutamate-induced toxicity in mouse HT22 cells after 24 hrs by MTS assay. It counts as functional, cell-based. For orientation: Tetrazolium assays rely on reduction of a dye to a coloured formazan, in cell work by metabolically active cells.
Experiment [26] concerns the target T2, Dual specificity tyrosine-phosphorylation-regulated kinase 2 (Homo sapiens). Put plainly: Inhibition of human recombinant GST-tagged DYRK2 expressed in Escherichia coli using GRSRSRSRSRSR as substrate and [gamma33P]ATP at 10 uM after 30 mins by scintillation counting.
Experiment [27] addresses Dual specificity protein kinase CLK3 (Mus musculus) (UniProt O35492). Description: Inhibition of mouse recombinant GST-tagged CLK3 expressed in Escherichia coli using GRSRSRSRSRSR as substrate and [gamma33P]ATP at 10 uM after 30 mins by scintillation counting. The essentials:
(§2)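 Radiometric kinase assay with the RS peptide as substrate and 15 μM [γ-33P]ATP.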

Experiment [28] has as its target Dual specificity tyrosine-phosphorylation-regulated kinase 1A (Homo sapiens) (UniProt Q13627). Put plainly: Inhibition of human recombinant GST-tagged DYRK1A expressed in Escherichia coli using GRSRSRSRSRSR as substrate and [gamma33P]ATP at 15 uM after 30 mins by scintillation counting.
In experiment [29] the target is Dual specificity protein kinase CLK1 (Mus musculus) (UniProt P22518). Description: Inhibition of mouse recombinant GST-tagged CLK1 expressed in Escherichia coli using GRSRSRSRSRSR as substrate and [gamma33P]ATP at 10 uM after 30 mins by scintillation counting. The essentials: as §2
For experiment [30], the system named is HT-22. Put plainly: Inhibition of GSK3-mediated […] phosphorylation in mouse HT22 cells at 10 uM after 24 hrs by Western blot analysis in presence of MG132. It counts as cell-based.
For experiment [31], the target named is Dual specificity tyrosine-phosphorylation-regulated kinase 1A (Mus musculus) (UniProt Q61214). Description: Inhibition of DYRK1A in mouse HT22 cells at 10 uM after 4 hrs. It counts as cell-based. Particulars: HT-22.
Experiment [32] has as its system HT-22. Put plainly: Inhibition of GSK3 in mouse HT22 cells at 10 uM after 4 hrs. It counts as cell-based.

Each structure is given as a SMILES string. Calls of active or inactive are those of the source. The calls are words filed in the database; no cut-off is given here.

Sequence of Dual specificity protein kinase CLK3 (Mus musculus) (O35492 whole entry): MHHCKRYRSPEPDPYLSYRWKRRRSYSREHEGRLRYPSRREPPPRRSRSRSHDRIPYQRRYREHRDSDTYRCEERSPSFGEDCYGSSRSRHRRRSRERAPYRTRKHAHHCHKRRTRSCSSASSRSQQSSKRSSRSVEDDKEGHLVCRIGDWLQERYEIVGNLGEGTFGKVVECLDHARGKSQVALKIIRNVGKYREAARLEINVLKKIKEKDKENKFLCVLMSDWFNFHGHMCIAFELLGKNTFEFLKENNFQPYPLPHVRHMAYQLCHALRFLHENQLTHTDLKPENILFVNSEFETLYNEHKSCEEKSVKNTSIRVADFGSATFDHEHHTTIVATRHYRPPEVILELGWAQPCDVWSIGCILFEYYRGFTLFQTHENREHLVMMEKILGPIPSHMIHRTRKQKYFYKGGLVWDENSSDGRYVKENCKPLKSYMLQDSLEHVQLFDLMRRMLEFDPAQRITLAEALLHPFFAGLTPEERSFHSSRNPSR
Sequence of Dual specificity protein kinase CLK1 (Mus musculus) (P22518 whole entry, looked up): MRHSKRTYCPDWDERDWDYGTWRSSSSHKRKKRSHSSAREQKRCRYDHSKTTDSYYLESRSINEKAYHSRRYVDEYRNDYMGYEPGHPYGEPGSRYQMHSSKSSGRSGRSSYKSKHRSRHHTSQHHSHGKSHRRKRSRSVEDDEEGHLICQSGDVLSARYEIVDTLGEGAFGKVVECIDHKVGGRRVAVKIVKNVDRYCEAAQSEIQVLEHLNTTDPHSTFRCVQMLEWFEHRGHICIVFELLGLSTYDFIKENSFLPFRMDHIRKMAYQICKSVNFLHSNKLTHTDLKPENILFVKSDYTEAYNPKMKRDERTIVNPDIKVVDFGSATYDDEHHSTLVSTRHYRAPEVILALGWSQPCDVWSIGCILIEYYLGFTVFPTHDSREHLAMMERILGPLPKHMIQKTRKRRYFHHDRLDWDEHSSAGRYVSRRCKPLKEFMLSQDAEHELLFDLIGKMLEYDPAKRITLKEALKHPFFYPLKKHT
Sequence of Mitogen-activated protein kinase 1 (P63086 whole entry): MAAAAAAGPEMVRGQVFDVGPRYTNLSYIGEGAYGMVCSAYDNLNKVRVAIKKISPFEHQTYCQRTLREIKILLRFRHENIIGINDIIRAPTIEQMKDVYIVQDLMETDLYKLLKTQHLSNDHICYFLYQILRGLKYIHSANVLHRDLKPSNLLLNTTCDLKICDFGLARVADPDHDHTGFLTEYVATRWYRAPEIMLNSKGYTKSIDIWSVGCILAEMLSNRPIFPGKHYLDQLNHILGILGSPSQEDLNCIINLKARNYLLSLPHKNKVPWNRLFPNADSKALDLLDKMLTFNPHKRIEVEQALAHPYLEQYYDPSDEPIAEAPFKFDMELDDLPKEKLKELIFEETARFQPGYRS
Sequence of CDK9/cyclin T1 (O60563 whole entry): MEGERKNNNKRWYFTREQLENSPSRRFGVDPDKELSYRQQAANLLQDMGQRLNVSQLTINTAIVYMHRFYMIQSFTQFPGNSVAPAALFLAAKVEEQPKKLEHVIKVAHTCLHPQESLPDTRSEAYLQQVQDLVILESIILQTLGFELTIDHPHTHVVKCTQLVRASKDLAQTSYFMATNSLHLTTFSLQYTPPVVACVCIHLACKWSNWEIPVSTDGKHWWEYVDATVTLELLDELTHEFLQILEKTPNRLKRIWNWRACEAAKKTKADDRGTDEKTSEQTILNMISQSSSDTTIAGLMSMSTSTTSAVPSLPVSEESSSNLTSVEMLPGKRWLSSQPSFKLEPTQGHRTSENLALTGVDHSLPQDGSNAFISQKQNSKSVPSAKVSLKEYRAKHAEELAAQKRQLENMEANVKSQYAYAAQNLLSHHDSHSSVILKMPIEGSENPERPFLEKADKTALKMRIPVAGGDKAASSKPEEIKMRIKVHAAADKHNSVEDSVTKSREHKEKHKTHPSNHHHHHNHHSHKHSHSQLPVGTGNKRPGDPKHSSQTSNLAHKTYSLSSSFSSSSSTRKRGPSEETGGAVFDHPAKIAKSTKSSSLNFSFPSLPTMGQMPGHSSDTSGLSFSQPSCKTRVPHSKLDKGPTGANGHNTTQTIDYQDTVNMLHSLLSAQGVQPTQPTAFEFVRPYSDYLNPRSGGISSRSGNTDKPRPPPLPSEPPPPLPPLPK
Sequence of CDK9/cyclin T1 (P50750 whole entry): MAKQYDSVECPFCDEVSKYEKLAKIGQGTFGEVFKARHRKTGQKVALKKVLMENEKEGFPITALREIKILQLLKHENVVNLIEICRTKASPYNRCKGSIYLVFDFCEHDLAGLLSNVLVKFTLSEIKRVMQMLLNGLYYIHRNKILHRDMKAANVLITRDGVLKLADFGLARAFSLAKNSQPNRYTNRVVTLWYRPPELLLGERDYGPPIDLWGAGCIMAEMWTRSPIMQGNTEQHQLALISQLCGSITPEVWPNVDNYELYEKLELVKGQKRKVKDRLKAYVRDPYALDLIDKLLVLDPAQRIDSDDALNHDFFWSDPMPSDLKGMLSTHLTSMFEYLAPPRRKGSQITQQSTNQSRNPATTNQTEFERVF
Sequence of Dual specificity protein kinase CLK3 (Mus musculus, UniProt O35492) (O35492 whole entry): as the sequence (O35492 whole entry) above
Sequence of Cyclin-dependent kinase 7/ cyclin H (P51946 whole entry): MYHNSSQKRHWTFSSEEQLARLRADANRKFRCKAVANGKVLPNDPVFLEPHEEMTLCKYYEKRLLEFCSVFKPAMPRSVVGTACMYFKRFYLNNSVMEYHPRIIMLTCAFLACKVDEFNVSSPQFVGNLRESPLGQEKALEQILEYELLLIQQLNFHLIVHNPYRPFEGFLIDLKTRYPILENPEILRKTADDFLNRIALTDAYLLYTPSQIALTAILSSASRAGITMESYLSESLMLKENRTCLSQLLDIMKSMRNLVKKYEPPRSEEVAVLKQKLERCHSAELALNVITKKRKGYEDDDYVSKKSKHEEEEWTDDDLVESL
Sequence of Cyclin-dependent kinase 7/ cyclin H (P50613 whole entry): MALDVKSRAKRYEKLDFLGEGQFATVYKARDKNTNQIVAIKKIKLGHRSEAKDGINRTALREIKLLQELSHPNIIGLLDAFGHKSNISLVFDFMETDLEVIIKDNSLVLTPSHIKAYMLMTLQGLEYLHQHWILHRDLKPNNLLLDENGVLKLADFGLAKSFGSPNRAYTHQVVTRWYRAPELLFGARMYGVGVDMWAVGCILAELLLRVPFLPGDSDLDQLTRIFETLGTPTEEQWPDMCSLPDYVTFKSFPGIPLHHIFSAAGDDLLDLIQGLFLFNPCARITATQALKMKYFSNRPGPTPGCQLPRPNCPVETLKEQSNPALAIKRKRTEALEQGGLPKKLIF
Sequence of Dual specificity protein kinase CLK2 (O35491 whole entry): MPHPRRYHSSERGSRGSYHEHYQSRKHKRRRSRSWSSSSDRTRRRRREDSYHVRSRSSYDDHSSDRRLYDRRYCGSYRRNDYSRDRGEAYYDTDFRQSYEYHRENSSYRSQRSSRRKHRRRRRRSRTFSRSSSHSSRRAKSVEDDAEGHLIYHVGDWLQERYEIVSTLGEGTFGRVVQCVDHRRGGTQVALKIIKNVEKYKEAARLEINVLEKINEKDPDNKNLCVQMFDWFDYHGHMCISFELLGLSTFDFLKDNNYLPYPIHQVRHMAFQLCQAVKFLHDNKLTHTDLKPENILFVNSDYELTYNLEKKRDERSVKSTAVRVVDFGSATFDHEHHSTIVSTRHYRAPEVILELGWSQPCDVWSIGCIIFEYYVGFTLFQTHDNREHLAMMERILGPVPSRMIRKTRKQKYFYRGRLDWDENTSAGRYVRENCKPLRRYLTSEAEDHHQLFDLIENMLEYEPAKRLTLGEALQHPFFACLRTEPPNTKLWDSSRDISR
Sequence of Dual specificity protein kinase CLK4 (Mus musculus, UniProt O35493) (O35493 whole entry): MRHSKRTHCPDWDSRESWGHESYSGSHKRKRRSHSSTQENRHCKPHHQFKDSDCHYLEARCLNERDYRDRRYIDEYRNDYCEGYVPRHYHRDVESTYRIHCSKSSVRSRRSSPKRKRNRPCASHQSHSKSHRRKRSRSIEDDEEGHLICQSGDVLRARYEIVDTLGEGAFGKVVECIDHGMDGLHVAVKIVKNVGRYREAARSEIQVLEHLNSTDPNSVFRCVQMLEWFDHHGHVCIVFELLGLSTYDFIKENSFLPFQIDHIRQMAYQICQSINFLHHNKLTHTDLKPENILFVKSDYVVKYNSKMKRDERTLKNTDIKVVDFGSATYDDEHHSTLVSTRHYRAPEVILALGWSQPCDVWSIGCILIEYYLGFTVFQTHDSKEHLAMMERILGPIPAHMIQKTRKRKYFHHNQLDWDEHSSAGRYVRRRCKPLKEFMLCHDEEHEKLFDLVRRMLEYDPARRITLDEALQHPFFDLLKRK
Sequence of Serine/threonine-protein kinase pim-1 (P11309 whole entry): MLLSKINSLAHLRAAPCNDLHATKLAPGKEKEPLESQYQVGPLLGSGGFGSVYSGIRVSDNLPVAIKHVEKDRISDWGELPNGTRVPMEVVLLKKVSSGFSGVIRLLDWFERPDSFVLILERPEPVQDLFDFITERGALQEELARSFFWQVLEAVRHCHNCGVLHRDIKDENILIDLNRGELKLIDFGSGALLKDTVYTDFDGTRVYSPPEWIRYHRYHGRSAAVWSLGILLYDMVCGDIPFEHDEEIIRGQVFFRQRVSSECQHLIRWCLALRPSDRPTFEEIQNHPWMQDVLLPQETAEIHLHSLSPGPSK

The term IC50 denotes the concentration that inhibits the measured activity by half. `COc1ccc2c(c1)[nH]c1c(C)nccc12` [HARMINE]: the IC50 in [1] was over 10000 nM; in experiment [2] it was over 30000 nM; in experiment [4], over 10000 nM; in experiment [5], 1800 nM; in experiment [7], 9500 nM; in experiment [8], over 10000 nM. The 50% inhibitory concentration (IC50) in experiment [9] was 210 nM; in [12] it was over 10000 nM; in experiment [13] it was 720 nM; in experiment [14], 50 nM; in experiment [15], 72 nM; in experiment [16] it was at least 10000 nM. Further, the half-inhibitory concentration (IC50) was over 30000 nM in experiment [17]; 19000 nM in experiment [18]; 18000 nM in experiment [19]; 280 nM in experiment [21]; 120 nM in experiment [24]. The result in [3], in experiment [6], in [10], in experiment [20] and in experiment [23] was Active. In addition, the inhibition entry in [11] was “Active”. Further, in [22], the inhibition entry is “inactive”.

Turning to `O=C(O)c1ccc2c(c1)nc(Nc1cccc(Cl)c1)c1ccncc12`, the result in experiment [25] was inactive.

For `CC12CC3CC(C)(C1)CC(N)(C3)C2`, the inhibition result in experiment [26], in experiment [27], in experiment [28] and in experiment [29] was “inactive” each time.

On to `COc1cc2c(cc1OC)C(=O)C(CC1CCN(Cc3ccccc3)CC1)C2` (stereo unspecified), for which the inhibition entry in experiment [26], in experiment [27], in experiment [28] and in experiment [29] was “inactive” throughout.

For the compound `Nc1c2c(nc3ccccc13)CCCC2`, the inhibition result in [26], in experiment [27], in experiment [28] and in experiment [29] was “inactive” each time.

In the case of `Nc1ccc(C(=O)Nc2cccc(-c3nc(N4CCOCC4)c4oc5ncccc5c4n3)c2)cn1`, the outcome in [25] was inactive.

For the compound `O=C1Cc2c([nH]c3ccc([N+](=O)[O-])cc23)-c2ccccc2N1`, in experiment [25], the result was Active. The inhibition result in experiment [30] and in experiment [32] was “Active” throughout. Moreover, the inhibition entry in experiment [31] is “inactive”.

As to `COc1ccc2c3c1O[C@H]1C[C@@H](O)C=C[C@@]31CCN(C)C2`, the inhibition entry in experiment [26], in experiment [27], in experiment [28] and in [29] was “inactive” in each case.

For the compound `O=C1Nc2cc(Br)ccc2/C1=C1/N=c2ccccc2=C1NO`, in experiment [30], the inhibition result was “Active”.

In the case of `CCN(C)C(=O)Oc1cccc([C@H](C)N(C)C)c1`, the inhibition result in [26], in [27], in experiment [28] and in experiment [29] was “inactive” each time.
